Reference: ChEMBL document CHEMBL1145462, “In vivo pharmacodynamic activity of the glycopeptide dalbavancin” (Antimicrob Agents Chemother, 2007)
≈ marks a conversion by molar mass, not a printed value.

How the values were obtained:
Staphylococcus aureus [1] = assay: AUC/MIC ratio of Staphylococcus aureus Smith infected neutropenic mouse thigh infection model at 148 mg/kg, ip administered every 72 hrs by 2-log killing experiment; assay type: functional; details: route intraperitoneal
Staphylococcus aureus [2] = assay: AUC/MBC ratio of Staphylococcus aureus 33591 infected neutropenic mouse thigh infection model at 22.3 mg/kg, ip administered every 24 hrs by static effect experiment; assay type: functional; details: route intraperitoneal
Staphylococcus aureus [3] = assay: AUC/MBC ratio of Staphylococcus aureus 307109 infected neutropenic mouse thigh infection model at 37 mg/kg, ip administered every 72 hrs by 2-log killing experiment; assay type: functional; details: route intraperitoneal
Streptococcus pneumoniae [4] = assay: AUC/MIC ratio of Streptococcus pneumoniae ATCC 10813 infected neutropenic mouse thigh infection model at 1.75 mg/kg, ip administered every 24 hrs by 2-log killing experiment; assay type: functional; details: route intraperitoneal
Streptococcus pneumoniae [5] = assay: Antibacterial activity against Streptococcus pneumoniae 1325 by microdilution method; assay type: functional
Procedure, shortened: (§1)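 MIC and MBC were determined by CLSI broth microdilution, in duplicate on at least two occasions. Staphylococci were grown in Mueller-Hinton broth and agar; pneumococci were plated on sheep blood agar.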

[6] = Half life in bacterial pathogen-infected neutropenic Swiss ICR mouse thigh infection model at 40 mg/kg, ip; assay type: ADME, organism-based; set-up: dose 40 mg/kg, route intraperitoneal; details: in vivo
Procedure, shortened: (§2)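 Thigh-infected neutropenic mice received single intraperitoneal doses (2.5, 5, 10, 20, 40, 80 mg/kg; 0.2 ml/dose). Blood was drawn by retroorbital aspiration from groups of three mice at 0.5, 1, 2, 4, 6, 24, 48, 72 and 96 h. Plasma levels were measured by microbiologic assay with Bacillus subtilis (detection limit 0.10 mg/liter). Noncompartmental analysis was used: half-life by linear least-squares regression, AUC by trapezoidal rule.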

Streptococcus pneumoniae [7] = assay: AUC/MIC ratio of Streptococcus pneumoniae 1293 infected neutropenic mouse thigh infection model at 1.28 mg/kg, ip administered every 72 hrs by 1-log killing experiment; assay type: functional; details: route intraperitoneal
[8] = AUC in bacterial pathogen-infected neutropenic Swiss ICR mouse thigh infection model at 5 mg/kg, ip; assay type: ADME, organism-based; set-up: dose 5 mg/kg, route intraperitoneal; details: in vivo; procedure, shortened: as §2
[9] = AUC in bacterial pathogen-infected neutropenic Swiss ICR mouse thigh infection model at 40 mg/kg, ip; assay type: ADME, organism-based; set-up: dose 40 mg/kg, route intraperitoneal; details: in vivo; procedure, shortened: as §2
Streptococcus pneumoniae [10] = assay: Bactericidal activity against penicillin-susceptible Streptococcus pneumoniae ATCC 10813 infected neutropenic Swiss ICR mouse thigh infection model assessed as drug level causing 1-log reduction of bacterial count at 1.26 mg/kg, ip dosed every 36 hrs; assay type: functional; details: route intraperitoneal
Streptococcus pneumoniae [11] = assay: AUC/MIC ratio of Streptococcus pneumoniae 1329 infected neutropenic mouse thigh infection model at 1.45 mg/kg, ip administered every 24 hrs by 2-log killing experiment; assay type: functional; details: route intraperitoneal
Staphylococcus aureus [12] = assay: AUC/MIC ratio of Staphylococcus aureus Smith infected neutropenic mouse thigh infection model at 50.7 mg/kg, ip administered every 24 hrs by 1-log killing experiment; assay type: functional; details: route intraperitoneal
Staphylococcus aureus [13] = assay: AUC/MIC ratio of Staphylococcus aureus 33591 infected neutropenic mouse thigh infection model at 93 mg/kg, ip administered every 72 hrs by 1-log killing experiment; assay type: functional; details: route intraperitoneal
Staphylococcus aureus [14] = assay: Bactericidal activity against […] Staphylococcus aureus ATCC 29213 infected neutropenic Swiss ICR mouse thigh infection model assessed as drug level causing 1-log reduction of bacterial count at 10 mg/kg, ip dosed every 72 hrs; assay type: functional; details: route intraperitoneal
Procedure, shortened: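 Neutropenic thigh-infected mice were treated ip starting 2 h post-infection for 144 h, with doses given q24h or q72h. Thigh CFU were fitted to a sigmoid Hill Emax model by nonlinear least squares. The dose giving a 1-log10 reduction versus start-of-therapy counts was derived from the fit, together with the free-drug 24-h AUC/MIC.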

Staphylococcus aureus [15] = assay: AUC/MBC ratio of Staphylococcus aureus 33591 infected neutropenic mouse thigh infection model at 27.7 mg/kg, ip administered every 24 hrs by 1-log killing experiment; assay type: functional; details: route intraperitoneal
[16] = AUC in bacterial pathogen-infected neutropenic Swiss ICR mouse thigh infection model at 20 mg/kg, ip; assay type: ADME, organism-based; set-up: dose 20 mg/kg, route intraperitoneal; details: in vivo; procedure, shortened: as §2
Staphylococcus aureus [17] = assay: AUC/MIC ratio of Staphylococcus aureus 33591 infected neutropenic mouse thigh infection model at 27.7 mg/kg, ip administered every 24 hrs by 1-log killing experiment; assay type: functional; details: route intraperitoneal
Staphylococcus aureus [18] = assay: AUC/MIC ratio of Staphylococcus aureus 307109 infected neutropenic mouse thigh infection model at 37 mg/kg, ip administered every 72 hrs by 2-log killing experiment; assay type: functional; details: route intraperitoneal
Staphylococcus aureus [19] = assay: AUC/MBC ratio of Staphylococcus aureus ATCC 25923 infected neutropenic mouse thigh infection model at 42.7 mg/kg, ip administered every 24 hrs by static effect experiment; assay type: functional; details: route intraperitoneal
Streptococcus pneumoniae [20] = assay: Bactericidal activity against penicillin-susceptible Streptococcus pneumoniae ATCC 10813 infected neutropenic Swiss ICR mouse thigh infection model assessed as drug level causing 2-log reduction of bacterial count at 0.71 mg/kg, ip dosed every 72 hrs; assay type: functional; details: route intraperitoneal
Procedure, shortened: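 Neutropenic mice (cyclophosphamide ip 150 mg/kg day −4, 100 mg/kg day −1, then every 48 h) received 0.1 ml log-phase inoculum per thigh under halothane. Intraperitoneal dalbavancin started 2 h later and was given for 6 days at q12h, q24h, q36h or q72h, two mice per regimen. Thigh CFU were counted at 144 h. Endpoint doses relative to start-of-therapy counts came from Hill-model nonlinear regression and are expressed per 24 h.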

Streptococcus pneumoniae [21] = assay: AUC/MIC ratio of Streptococcus pneumoniae ATCC 10813 infected neutropenic mouse thigh infection model at 0.71 mg/kg, ip administered every 72 hrs by static effect experiment; assay type: functional; details: route intraperitoneal
Staphylococcus aureus [22] = assay: AUC/MIC ratio of Staphylococcus aureus ATCC 25923 infected neutropenic mouse thigh infection model at 185 mg/kg, ip administered every 72 hrs by 1-log killing experiment; assay type: functional; details: route intraperitoneal
Staphylococcus aureus [23] = assay: AUC/MBC ratio of Staphylococcus aureus 33591 infected neutropenic mouse thigh infection model at 114 mg/kg, ip administered every 72 hrs by 2-log killing experiment; assay type: functional; details: route intraperitoneal
Staphylococcus aureus [24] = assay: AUC/MBC ratio of Staphylococcus aureus 31005 infected neutropenic mouse thigh infection model at 127 mg/kg, ip administered every 72 hrs by 2-log killing experiment; assay type: functional; details: route intraperitoneal
Streptococcus pneumoniae [25] = assay: Antibacterial activity against Streptococcus pneumoniae 1293 by microdilution method; assay type: functional; procedure, shortened: as §1
Staphylococcus aureus [26] = assay: AUC/MIC ratio of Staphylococcus aureus 33591 infected neutropenic mouse thigh infection model at 22.3 mg/kg, ip administered every 24 hrs by static effect experiment; assay type: functional; details: route intraperitoneal
Streptococcus pneumoniae [27] = assay: Bactericidal activity in Streptococcus pneumoniae ATCC 10813 infected non-neutropenic mouse thigh infection model assessed as drug level causing 2-log reduction of bacterial count at 2.03 mg/kg/6days; assay type: functional
Staphylococcus aureus [28] = assay: AUC/MBC ratio of Staphylococcus aureus ATCC 25923 infected neutropenic mouse thigh infection model at 185 mg/kg, ip administered every 72 hrs by 1-log killing experiment; assay type: functional; details: route intraperitoneal
Staphylococcus aureus [29] = assay: Antibacterial activity against Staphylococcus aureus ATCC 25923 in presence of 95% mouse serum ultrafiltrate; assay type: functional
Procedure, shortened: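 MIC determined in broth, heat-treated (100°C, 30 min) 95% mouse serum, and 95% mouse serum ultrafiltrate, using arithmetic dilutions of 0.02 mg/liter per tube. Protein binding estimated as (MIC in 95% serum − MIC in ultrafiltrate)/MIC in 95% serum.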

Staphylococcus aureus [30] = assay: AUC/MIC ratio of Staphylococcus aureus Smith infected neutropenic mouse thigh infection model at 73.5 mg/kg, ip administered every 24 hrs by 2-log killing experiment; assay type: functional; details: route intraperitoneal

With `CN[C@H]1C(=O)N[C@@H]2Cc3ccc(cc3)Oc3cc4cc(c3O[C@@H]3O[C@H](C(=O)O)[C@@H](O)[C@H](O)[C@H]3NC(=O)CCCCCCCCC(C)C)Oc3ccc(cc3Cl)[C@@H](O)[C@@H]3NC(=O)[C@H](NC(=O)[C@@H]4NC(=O)[C@@H](NC2=O)c2cc(cc(O)c2Cl)Oc2cc1ccc2O)c1ccc(O)c(c1)-c1c(O[C@H]2O[C@H](CO)[C@@H](O)[C@H](O)[C@@H]2O)cc(O)cc1[C@@H](C(=O)NCCCN(C)C)NC3=O` [DALBAVANCIN] as the compound, how does the RatioAUC/MIC (Staphylococcus aureus [1]) read?
The RatioAUC/MIC was 254.

And the Ratio (Staphylococcus aureus [2])?
The Ratio was 46.

What about the Ratio (Staphylococcus aureus [3]) of the same compound?
The Ratio was 14.6.

What about the RatioAUC/MIC (Streptococcus pneumoniae [4]) of the same compound?
Its RatioAUC/MIC is 9.9.

What about the MBC (Streptococcus pneumoniae [5]) of the same compound?
Its MBC is 8 ng/mL (≈ 4.4 nM).

What about the MIC (Streptococcus pneumoniae [5]) of the same compound?
The MIC was 8 ng/mL (≈ 4.4 nM).

What about the half-life [6] of the same compound?
The half-life was 10.4 h.

What about the RatioAUC/MIC (Streptococcus pneumoniae [7]) of the same compound?
The RatioAUC/MIC was 18.

What about the AUC [8] of the same compound?
The AUC was 285 µg·h/mL.

What about the AUC [9] of the same compound?
Its AUC is 5360 µg·h/mL.

What about the Activity (Streptococcus pneumoniae [10]) of the same compound?
The Activity was 1.53.

And the RatioAUC/MIC (Streptococcus pneumoniae [11])?
Its RatioAUC/MIC is 26.7.

And the RatioAUC/MIC (Staphylococcus aureus [12])?
The RatioAUC/MIC was 248.

What about the RatioAUC/MIC (Staphylococcus aureus [13]) of the same compound?
Its RatioAUC/MIC is 160.

What about the Activity (Staphylococcus aureus [14]) of the same compound?
The Activity was 31.

And the Ratio (Staphylococcus aureus [15])?
The Ratio was 58.3.

And the AUC [16]?
Its AUC is 2260 µg·h/mL.

And the RatioAUC/MIC (Staphylococcus aureus [17])?
Its RatioAUC/MIC is 121.

And the RatioAUC/MIC (Staphylococcus aureus [18])?
Its RatioAUC/MIC is 121.

And the Ratio (Staphylococcus aureus [19])?
Its Ratio is 52.

What about the Activity (Streptococcus pneumoniae [20]) of the same compound?
The Activity was 0.82.

And the RatioAUC/MIC (Streptococcus pneumoniae [21])?
Its RatioAUC/MIC is 1.4.

And the RatioAUC/MIC (Staphylococcus aureus [22])?
The RatioAUC/MIC was 317.

And the Ratio (Staphylococcus aureus [23])?
Its Ratio is 94.

What about the Ratio (Staphylococcus aureus [24]) of the same compound?
Its Ratio is 217.

And the MBC (Streptococcus pneumoniae [25])?
The MBC was 4 ng/mL (≈ 2.2 nM).

What about the MIC (Streptococcus pneumoniae [25]) of the same compound?
Its MIC is 4 ng/mL (≈ 2.2 nM).

And the RatioAUC/MIC (Staphylococcus aureus [26])?
Its RatioAUC/MIC is 96.2.

And the Activity (Streptococcus pneumoniae [27])?
The Activity was 2.66.

What about the Ratio (Staphylococcus aureus [28]) of the same compound?
The Ratio was 76.1.

What about the MIC (Staphylococcus aureus [29]) of the same compound?
The MIC was 500 ng/mL.

And the RatioAUC/MIC (Staphylococcus aureus [30])?
Its RatioAUC/MIC is 361.
